Laboratory results as given in ChEMBL document CHEMBL3997766, “Synthesis and pre-clinical studies of new amino-acid ester thiazolide prodrugs” (Eur J Med Chem, 2017).

Assays:
Rattus norvegicus [1] = assay: Elimination half life in Sprague-Dawley rat assessed as Tizoxanide level at 6.3 mg/kg, iv administered as single dose; type: ADME, organism-based; conditions: in vivo
Canis familiaris [2] = assay: Toxicity in Beagle dog assessed as thickened duodenum up to 25 mg/kg, po administered as gelatin capsule once daily for 28 days measured on day 29; type: organism-based, Canis lupus familiaris; conditions: in vivo, 672 h
How it was run: (§1)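 Sub-acute study in Beagle dogs dosed orally by gelatin capsule at 5, 15 and 25 mg/kg once a day for 28 consecutive days.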

Canis familiaris [3] = assay: Toxicity in Beagle dog assessed as early death at 5 to 25 mg/kg, po administered as gelatin capsule once daily for 28 days followed by 2 weeks recovery period measured on day 43; type: organism-based, Canis lupus familiaris; conditions: in vivo
How it was run: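 Sub-acute study in Beagle dogs: 5, 15 or 25 mg/kg/day given orally in a single gelatin capsule once a day for 28 consecutive days to assess systemic exposure and toxicity, with NOAEL determination.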

Rattus norvegicus [4] = assay: Toxicity in Sprague-Dawley rat assessed as decrease in serum total protein level at 75 mg/kg administered as oral gavage qd for 28 consecutive days followed by 2 weeks recovery period measured on day 43; type: organism-based; conditions: in vivo, 336 h
How it was run: (§2)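 Sub-acute study in Sprague-Dawley rats dosed orally with a suspension at 10, 30 and 75 mg/kg once daily for 28 consecutive days. Four groups of up to 30 rats each (15M/15F).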

Canis familiaris [5] = assay: Toxicity in Beagle dog assessed as effect on coagulation up to 25 mg/kg, po administered as gelatin capsule once daily for 28 days measured on day 29; type: organism-based, Canis lupus familiaris; conditions: in vivo, 672 h; how it was run: as §1
Rattus norvegicus [6] = assay: Toxicity in Sprague-Dawley rat assessed as erosions in stomach at 75 mg/kg administered as oral gavage qd for 28 consecutive days followed by 2 weeks recovery period by microscopic method; type: organism-based; conditions: in vivo, 336 h; how it was run: as §2
Rattus norvegicus [7] = assay: Tmax in Sprague-Dawley rat assessed as Tizoxanide level in plasma at 28 mg/kg, po; type: ADME, organism-based; conditions: in vivo
How it was run: (§3)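 Rats in groups of three got a single oral dose (30 mg/kg) or a single intravenous injection (6 mg/kg). Serial blood samples were taken at 5, 10, 15 and 30 min and at 1, 2, 4, 8, 23 and 24 h post-dose for plasma drug and glucuronide levels. Bioavailability came from oral versus intravenous AUC after dose correction to 30 mg/kg.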

Rattus norvegicus [8] = assay: Toxicity in Sprague-Dawley rat assessed as mucosal hyperplasia in duodenum at 75 mg/kg administered as oral gavage qd for 28 consecutive days followed by 2 weeks recovery period by microscopic method; type: organism-based; conditions: in vivo, 336 h
How it was run: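 Sub-acute oral toxicity study in Sprague-Dawley rats. The drug was given once daily for 28 consecutive days at 10, 30 or 75 mg/kg, formulated as a suspension. There were 4 groups of up to 30 rats each (15 male, 15 female). The study evaluated systemic exposure to the drug.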

Rattus norvegicus [9] = assay: Toxicity in Sprague-Dawley rat assessed as increase in total bilirubin level at 30 to 75 mg/kg administered as oral gavage qd for 28 consecutive days followed by 2 weeks recovery period measured on day 43; type: organism-based; conditions: in vivo, 336 h; how it was run: as §2
Canis familiaris [10] = assay: Toxicity in Beagle dog assessed as effect on hematology up to 25 mg/kg, po administered as gelatin capsule once daily for 28 days measured on day 29; type: organism-based, Canis lupus familiaris; conditions: in vivo, 672 h; how it was run: as §1
Plasma [11] = assay: Drug metabolism in Sprague-Dawley rat assessed as tizoxanide level in plasma administered via oral gavage qd for 28 consecutive days; type: ADME
How it was run: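 In a sub-acute study, Sprague-Dawley rats were dosed once daily for 28 consecutive days at 10, 30 or 75 mg/kg, given as a yellow suspension. There were four groups of up to 30 rats each (15M/15F) to assess systemic exposure.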

Plasma [12] = assay: Drug metabolism in Sprague-Dawley rat assessed as tizoxanide-glucuronide formation in plasma at 30 mg/kg, po administered as single dose measured after 5 mins; type: ADME, organism-based; conditions: in vivo
How it was run: (§4)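 Plasma tizoxanide and tizoxanide glucuronide were measured and PK parameters derived. AUCs were dose-corrected to 30 mg/kg for bioavailability.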

Rattus norvegicus [13] = assay: Toxicity in Sprague-Dawley rat assessed as eosinophilic cytoplasmic bodies in epithelial cells of stomach at 10 to 75 mg/kg administered as oral gavage qd for 28 consecutive days measured on day 29 by microscopic method; type: organism-based; conditions: in vivo
How it was run: (§5)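 Sub-acute study in Sprague-Dawley rats: 10, 30 or 75 mg/kg given orally once a day for 28 consecutive days as a yellow suspension. There were 4 groups of up to 30 rats each (15M/15F), including a control. Body weight, clinical observations and terminal findings were assessed.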

Rattus norvegicus [14] = assay: Toxicity in Sprague-Dawley rat assessed as erosions in stomach at 30 to 75 mg/kg administered as oral gavage qd for 28 consecutive days measured on day 29 by microscopic method; type: organism-based; conditions: in vivo; how it was run: as §5
Rattus norvegicus [15] = assay: Toxicity in Sprague-Dawley rat assessed as eosinophilic cytoplasmic bodies in epithelial cells of duodenum at 75 mg/kg administered as oral gavage qd for 28 consecutive days followed by 2 weeks recovery period by microscopic method; type: organism-based; conditions: in vivo, 336 h; how it was run: as §2
Rattus norvegicus [16] = assay: AUC (0 to t) in Sprague-Dawley rat assessed as tizoxanide-glucuronide level in plasma at 30 mg/kg, po administered as single dose; type: ADME, organism-based; conditions: in vivo; how it was run: as §4
Rattus norvegicus [17] = assay: Cmax in Sprague-Dawley rat assessed as Tizoxanide level in plasma at 30 mg/kg, po administered as single dose; type: ADME, organism-based; set-up: dose 30 mg/kg, route oral; conditions: in vivo
How it was run: (§6)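 Rats in groups of three received one compound as a single oral dose (30 mg/kg) or a single intravenous injection (6 mg/kg), with four compounds studied separately. Serial blood samples were drawn at 5, 10, 15 and 30 min and at 1, 2, 4, 8, 23 and 24 h post-dose. Plasma parent drug and metabolites were quantified and PK parameters were derived.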

Plasma [18] = assay: Prodrug activation in Sprague-Dawley rat assessed as tizoxanide formation in plasma at 6.3 mg/kg, iv administered as single dose measured after 5 mins; type: organism-based; conditions: in vivo; how it was run: as §3
Rattus norvegicus [19] = assay: Toxicity in Sprague-Dawley rat assessed as effect on respiratory rate by measuring breaths per minute at 100 to 1000 mg/kg administered as single dose via oral gavage; type: organism-based; conditions: in vivo
How it was run: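 Respiratory safety study: conscious rats, 3 groups of 6 (3M/3F), given single oral-gavage doses of 100, 300 or 1000 mg/kg, with an untreated control group. Respiratory rate (breaths per minute), tidal volume and minute volume were recorded, and mortality was noted.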

Rattus norvegicus [20] = assay: Toxicity in Sprague-Dawley rat assessed as epithelial hyperplasia in stomach at 30 to 75 mg/kg administered as oral gavage qd for 28 consecutive days measured on day 29 by microscopic method; type: organism-based; conditions: in vivo; how it was run: as §5
Canis familiaris [21] = assay: Toxicity in Beagle dog assessed as decrease in cholesterol level up to 25 mg/kg, po administered as gelatin capsule once daily for 28 days measured on day 29; type: organism-based, Canis lupus familiaris; conditions: in vivo, 672 h; how it was run: as §1
Rattus norvegicus [22] = assay: Toxicity in Sprague-Dawley rat assessed as decrease in serum total albumin level at 75 mg/kg administered as oral gavage qd for 28 consecutive days followed by 2 weeks recovery period measured on day 43; type: organism-based; conditions: in vivo, 336 h; how it was run: as §2
Rattus norvegicus [23] = assay: Toxicity in Sprague-Dawley rat assessed as eosinophilic cytoplasmic bodies in epithelial cells of stomach at 10 to 75 mg/kg administered as oral gavage qd for 28 consecutive days followed by 2 weeks recovery period by microscopic method; type: organism-based; conditions: in vivo, 336 h; how it was run: as §2
Rattus norvegicus [24] = assay: AUC (0 to t) in Sprague-Dawley rat assessed as Tizoxanide level at 30 mg/kg, po administered as single dose; type: ADME, organism-based; conditions: in vivo; how it was run: as §4
Rattus norvegicus [25] = assay: Cmax in Sprague-Dawley rat assessed as Tizoxanide-glucuronide level in plasma at 6 mg/kg, iv administered as single dose; type: ADME, organism-based; set-up: dose 6 mg/kg, route intravenous; conditions: in vivo; how it was run: as §6
Rattus norvegicus [26] = assay: Toxicity in Sprague-Dawley rat assessed as decrease in serum alanine transferase level at 75 mg/kg administered as oral gavage qd for 28 consecutive days followed by 2 weeks recovery period measured on day 43; type: organism-based; conditions: in vivo, 336 h; how it was run: as §2

SMILES: CC(C)(C)[C@H](N)C(=O)Oc1ccccc1C(=O)Nc1ncc([N+](=O)[O-])s1.Cl
- beta t1/2 (Rattus norvegicus [1]): 22.8 min
- Activity (Canis familiaris [2]): Non-Toxic
- Activity (Canis familiaris [3]): Non-Toxic
- Activity (Rattus norvegicus [4]): Toxic
- Activity (Canis familiaris [5]): Non-Toxic
- Activity (Rattus norvegicus [6]): Non-Toxic
- Tmax (Rattus norvegicus [7]): 5 to 15 min
- Activity (Rattus norvegicus [8]): Non-Toxic
- Activity (Rattus norvegicus [9]): Toxic
- Activity (Canis familiaris [10]): Non-Toxic
- Drug metabolism (Plasma [11]): Dose-dependent effect
- Drug metabolism (Plasma [12]): Metabolite_Detected
- Activity (Rattus norvegicus [13]): Toxic
- Activity (Rattus norvegicus [14]): Toxic
- Activity (Rattus norvegicus [15]): Non-Toxic
- AUCt (Rattus norvegicus [16]): 23600 ng·h/mL
- Cmax (Rattus norvegicus [17]): 6190 ng/mL
- Drug metabolism (Plasma [18]): Metabolite_Detected
- Activity (Rattus norvegicus [19]): Toxic
- Activity (Rattus norvegicus [20]): Toxic
- Activity (Canis familiaris [21]): Toxic
- Activity (Rattus norvegicus [22]): Toxic
- Activity (Rattus norvegicus [23]): Non-Toxic
- AUCt (Rattus norvegicus [24]): 3120 ng·h/mL
- Cmax (Rattus norvegicus [25]): 7890 ng/mL
- Activity (Rattus norvegicus [26]): Toxic
